bIAP act – increases bovine intestinal alkaline phosphatase activity; purified bovine IAP, CDP-star luminescence, 30 min; hits give high values; fold of DMSO-control signal, blank-subtracted; AID 1016; actives 0.17% (n = 200,000); activation factor at 20 µM;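 active = activation factor of 2 or more at 20 µM, a signal rise over negative controls twice the positive control's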
hIAP block – human IAP inhibition; P09923; purified IAP, CDP-Star luminescence, 30 min; inhibition, % at 10 µM; actives 0.12% (n = 330,000);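 active = inhibition reaching a set limit with compound at 10 µM in the primary screen, cut at about 35% in these data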;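 note: plate controls were DMSO wells with enzyme for no effect and no-enzyme buffer wells for full effect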
Target sequence (P09923 whole entry, looked up): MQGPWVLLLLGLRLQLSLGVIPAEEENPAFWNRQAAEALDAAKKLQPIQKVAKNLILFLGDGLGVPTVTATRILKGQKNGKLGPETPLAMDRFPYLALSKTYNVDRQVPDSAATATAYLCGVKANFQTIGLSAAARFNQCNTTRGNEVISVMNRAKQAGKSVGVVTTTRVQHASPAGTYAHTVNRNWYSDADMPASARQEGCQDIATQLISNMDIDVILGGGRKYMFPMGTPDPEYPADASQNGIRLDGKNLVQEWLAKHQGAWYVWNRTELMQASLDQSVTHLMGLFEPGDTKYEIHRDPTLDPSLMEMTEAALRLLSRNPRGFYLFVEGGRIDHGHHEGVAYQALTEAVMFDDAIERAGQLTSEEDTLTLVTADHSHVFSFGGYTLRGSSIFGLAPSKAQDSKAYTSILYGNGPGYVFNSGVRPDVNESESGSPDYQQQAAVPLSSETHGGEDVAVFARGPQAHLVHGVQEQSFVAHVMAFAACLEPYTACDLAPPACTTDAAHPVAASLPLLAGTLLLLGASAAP
mIAP activ – increases mouse intestinal alkaline phosphatase activity; muIAP, CDP-Star luminescence, 30 min; hits give high values; 1 = vehicle-only enzyme signal, 0 = enzyme-free wells; activation factor at 10 µM; actives 0.24% (n = 330,000);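 active = activation factor of at least 2 at 20 µM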
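Assay system: mouse IAP enzyme / Compound: DMSO-dissolved test compounds / Timing: 30 min, room temperature / Measured by: luminescence from enzymatic CDP-Star hydrolysis / Control set: DMSO-only wells, enzyme-free buffer wells as negative control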
mIAP block – mouse IAP inhibition; purified mouse IAP, CDP-Star luminescence, 30 min; actives 0.2% (n = 330,000); inhibition, % at 10 µM;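 active = inhibition of at least 40% at 10 µM in the primary screen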;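 note: plate controls were DMSO with enzyme for no effect and no enzyme wells for full effect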
hIAP act – human IAP activation | P09923 | purified human IAP, CDP-Star luminescence, 30 min; hits give high values; 1 = vehicle-only enzyme, 0 = enzyme-free background | activation factor at 10 µM | actives 0.16% (n = 330,000) | AID 2524;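 active = activation factor of the enzyme at least 2-fold when tested at 20 µM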
bIAP inhibitor – blocks bovine intestinal alkaline phosphatase activity; purified bovine IAP, CDP-star luminescence, 30 min; inhibition, % at 20 µM; 190,000 tested, under 10 active; AID 1019;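 active = over 50% inhibition of intestinal alkaline phosphatase at 20 µM in the single-dose screen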
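Assay system – bovine IAP enzyme · Quantity – bovine IAP at 1/65,000,000 final dilution · Detection – CDP-star luminescence signal · Times – 30 min reaction at room temperature · Also added – CDP-star substrate at 30 µM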
Active calls of the source: *; i = inactive; x = no result shown. Hits are enriched below; roughly 0.77% of the tested compounds scored in any of these assays.

SMILES | bIAP act | hIAP block | mIAP activ | mIAP block | hIAP act | bIAP inhibitor
N#Cc1c(-c2ccccc2)nc(N2CCCCCC2)[nH]c1=O | 1 | 0.6 | 0.951 | 4.9 | 0.994 | 0.7
CCOc1ccc(N(CC(=O)NC2CCCC2)C(=O)CCC(=O)Nc2nc(C)cs2)cc1 | x | 1.6 | 0.995 | 0.5 | 0.984 | x
CC(C(=O)Nc1ncn[nH]1)N1C(=O)c2ccccc2C1=O (stereo not given) | 1.1 | -25.8 | 1.03 | -2.7 | 1.26 | -12.5
Cc1ccc(S(=O)(=O)N2CCN(CC(=O)NC3CCCc4ccccc43)CC2)c(C)c1 (stereo not given) | 56.5* | -2.7 | 1.27 | -26.9 | 1.03 | i
Cc1ccc(CN2CCSc3ccc(C(=O)NC4CCCC4)cc32)cc1 | x | -26.3 | 1.22 | -21.8 | 1.26 | x
CSc1ccc(CCNC(=O)c2cc(-c3ccccc3)c(N3CCOCC3)s2)cc1 | x | -52.0 | 2.37* | -136.9 | 1.52 | x
Cn1c(=O)[nH]c(=O)c2c1nc(NCCCn1ccnc1)n2CCOc1ccccc1 | 3.9* | -13.6 | 1.07 | -7.0 | 1.14 | -289.5
CCOC(=O)c1cc(CC)sc1/N=C/C1=C(O)CC(C)(C)CC1=O | 1.2 | 0.8 | 1.01 | -1.3 | 0.992 | -23.4
O=C(c1cc2ccccc2oc1=O)N(Cc1cccc(Br)c1)C1CCS(=O)(=O)C1 (stereo not given) | x | -0.6 | 1.06 | -6.4 | 1.01 | x
O=C(CSc1nc(-c2cccs2)cc(C(F)(F)F)n1)NCCCN1CCOCC1 | 1.2 | 3.9 | 0.97 | 3.0 | 0.961 | -20.6
COc1ccc(/C=C/C(=O)NCCCc2ccccc2)cc1OC | 1 | 7.4 | 1.14 | -14.1 | 0.926 | 4.6
CC(=O)NNc1ncnc2c1cnn2-c1ccc(C)cc1 | 1.3 | -206.1 | 0.815 | 18.5 | 3.06* | -27.7
Cc1nn(C)c(C)c1NC(=O)Nc1ccc(Cl)c(Cl)c1 | 1 | -10.3 | 2.14* | -114.1 | 1.1 | 2.2
CN(c1cccc(NC(=O)CN(c2ccc(Cl)c(Cl)c2)S(=O)(=O)c2ccccc2)c1)S(C)(=O)=O | 1 | 6.8 | 1.53 | -52.7 | 0.932 | -2.1
O=c1oc(-c2cccs2)nc2sc3c(c12)CCC3 | 1 | -16.4 | 1 | -0.2 | 1.16 | 2.6
COc1ccccc1NC(=S)NC(=O)/C=C/c1ccco1 | 1 | 9.2 | 0.579 | 42.1* | 0.908 | 4.8
CCC(CC)NC(=O)c1ccc2nc[nH]c2c1 | 0.9 | -14.8 | 0.871 | 12.9 | 1.15 | 11.3
CCOc1ccccc1NC(=S)N1C2CCC1CC(NC(=O)NC13CC4CC(CC(C4)C1)C3)C2 (stereo not given) | 1.6 | 2.7 | 2.12* | -112.3 | 0.973 | -55.0
C=C(C)[C@@H]1CC[C@]2(C(=O)O)CC[C@]3(C)C(CCC4[C@@]5(C)CC[C@H](O)C(C)(C)C5CC[C@]43C)C12 (stereo not given in full) | x | -28.2 | 0.53 | 47.0* | 1.28 | x
Cc1ccccc1NC1=NC2(CCCC2)N=C(N)N1 | 1.1 | 1.8 | 0.967 | 3.3 | 0.982 | -6.0
CCOc1ccc(S(=O)(=O)NCCC(=O)N2CCCN(C)CC2)cc1 | x | -2.2 | 0.969 | 3.1 | 1.02 | x
COc1ccccc1NS(=O)(=O)c1cc(NC(C)=O)ccc1N1CCCCC1 | 1.1 | -23.8 | 0.996 | 0.4 | 1.24 | -10.9
Cc1cccc(NC(=O)c2nc[nH]c2C(=O)N[C@H](C)c2ccccc2)c1 | x | -48.0 | 0.967 | 3.3 | 1.48 | x
COC(=O)c1cccc(NC(=O)NC23CC4CC(CC(C4)C2)C3)c1 | 1 | 1.8 | 2.56* | -156.4 | 0.982 | 2.2
O=C(NCCc1ccc(Cl)cc1)Nc1ccc(F)cc1 | 1.1 | -10.6 | 1.41 | -40.5 | 1.11 | -13.5
SMILES | bIAP act | hIAP block | mIAP activ | mIAP block | hIAP act | bIAP inhibitor
CC(/C=N/NC(=O)c1nnn(-c2nonc2N)c1CN1CCCCC1)c1ccccc1 (stereo not given) | x | -3.3 | 1.11 | -11.4 | 1.03 | x
O=C(N/N=C/c1ccc(-c2ccccc2[N+](=O)[O-])o1)c1cncc(Br)c1 | 3.7* | -4.3 | 0.801 | 19.9 | 1.04 | -268.4
COc1ccc(OCC(=O)Nc2ccc3c(c2)nc(CCn2ccccc2=O)n3C)cc1 | x | 28.4 | 1.09 | -8.7 | 0.716 | x
O=C(N/N=C/c1cccnc1)c1ccc(NC(=O)c2ccc(Cl)cc2)cc1 | x | -2.5 | 0.952 | 4.8 | 1.02 | x
CN1CCC(=NNC(=O)C(=O)NC(C)(C)C)CC1 | 3.8* | 4.0 | 0.906 | 9.4 | 0.96 | -275.9
O=C(/C=C/c1ccco1)NC(=S)Nc1cccc([N+](=O)[O-])c1 | 1 | -6.0 | 0.405 | 59.5* | 1.06 | -2.8
C#CCOCCOCCOCCNc1nc(N2CCN(C(=O)[C@H](Cc3cc4ccccc4[nH]3)n3cc([C@@H](N)C(C)CC)nn3)CC2)nc(N2CCN(C(=O)[C@H](Cc3cc4ccccc4[nH]3)n3cc([C@@H](N)CC(C)C)nn3)CC2)n1 (stereo not given in full) | 5.4* | 13.1 | 1.44 | -43.9 | 0.869 | -441.6
Cc1ccnc(Nc2nc(-c3ccc(O)c(O)c3)cs2)c1 | x | -3.5 | 0.659 | 34.1 | 1.03 | x
COC(=O)c1c(C)[nH]c(C(=O)CN2C(=O)NC3(CCOc4ccccc43)C2=O)c1C (stereo not given) | x | -1.6 | 1.03 | -3.0 | 1.02 | x
Cc1ccccc1S(=O)(=O)c1cc(C#N)c(=O)[nH]c1N | 1 | 4.8 | 0.943 | 5.7 | 0.952 | 1.5
C=CCN1C2CCCC1CC(NC(=O)Nc1cc(C)cc(C)c1)C2 (stereo not given) | 2* | -37.8 | 1.69 | -68.6 | 1.38 | -95.5
O=C(NC1CC2CCCC(C1)N2C1CC1)NC12CC3CC(CC(C3)C1)C2 (stereo not given) | 3.1* | x | x | x | x | -213.7
NC1=NC2(CCC(c3ccccc3)CC2)n2c(nc3ccccc32)N1 (stereo not given) | 2.9* | -42.8 | 1.56 | -56.2 | 1.43 | -191.8
COCCn1c(=O)[nH]c2cc(C(=O)Nc3cc(OC)c(OC)c(OC)c3)ccc2c1=O | x | -2.5 | 1.08 | -8.4 | 1.02 | x
O=C(CCc1ccccc1Cl)Nc1cccc(S(=O)(=O)N2CCCC2)c1 | x | -19.3 | 1.17 | -17.3 | 1.19 | x
c1ccc(CNc2c3c(nc4ncnn24)CCCC3)nc1 | 4.8* | 16.0 | 0.938 | 6.2 | 0.84 | -378.4
Cc1ccc(NS(=O)(=O)c2ccc3[nH]c(=O)oc3c2)cc1Cl | x | 7.5 | 0.797 | 20.3 | 0.925 | x
S=C(Nc1ccc(Cl)cc1)NC1CC2CCC(C1)N2Cc1ccccc1 (stereo not given) | 1.1 | -26.0 | 2.26* | -125.8 | 1.26 | -14.8
Cc1ccc(P(C)(=O)c2ccc(C)cc2)cc1 | 0.9 | -13.4 | 1.03 | -3.1 | 1.13 | 9.6
O=C(/C=C/c1ccco1)NC(=S)Nc1ccccc1N1CCCC1 | 1 | -2.2 | 0.888 | 11.2 | 1.02 | 3.1
COC(=O)N/N=C/c1c(C)nn(-c2cccc(Cl)c2)c1Cl | 3* | 9.8 | 0.961 | 3.9 | 0.902 | -200.8
COc1ccccc1NC(=O)C(C)N1CCN(C/C=C/c2ccccc2)CC1 (stereo not given) | 1.1 | -0.4 | 0.979 | 2.1 | 1 | -9.6
O=C(Nc1ccccc1)Nc1ccc(Br)cc1F | 0.9 | 16.6 | 1.81 | -81.0 | 0.834 | 13.5
Cc1cc(C)c(NC(=O)c2ccc(CN3CCc4ccccc4C3)cc2)c(C)c1 | 2.1* | 6.8 | 1.04 | -4.1 | 0.932 | -106.7
